# From ChEMBL document CHEMBL6115053, “Optimization and Characterization of N-Acetamide Indoles as Antimalarials That Target PfATP4” (J Med Chem, 2025)
# Activity calls are given as the source filed them. No cut-off for these calls is given here.
# What was measured:
# [1] = (§1) Cytotoxicity against human HepG2 cells assessed as inhibition of cell growth incubated for 48 hrs by celltiterglo assay; assay type: toxicity, cell-based; details: HepG2 cells
# Plasmodium falciparum [2] = test: Antiplasmodial activity against asexual Plasmodium falciparum 3D7 infected in human […] cells assessed as reduction in parasite growth measured for 72 hrs by LDH assay; assay type: functional, organism-based; details: 3D7, 72 h
# Plasmodium falciparum [3] = test: Antiplasmodial activity against Plasmodium falciparum 3D7 infected in RBC assessed as reduction in extracellular parasite growth measured for 8 hrs by Giemsa-staining based microscopic analysis; assay type: functional; set-up: scale not given: the % may be the effect or the level left
# Procedure, shortened: (§2)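 Giemsa-stained thin smears were read at 8 h and the percentages of extracellular and intracellular parasites counted, compared with untreated parasites at 0 h.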
# Plasmodium falciparum [4] = test: Antiplasmodial activity against N-(2,6-difluorophenyl)-2-(6-(5-methyl-1,3,4-oxadiazol-2-yl)-1H-indol-1-yl)acetamide-resistant Plasmodium falciparum Dd2 harbouring ATP4 genome with 2.8 fold CNV by SYBR green staining based analysis; assay type: functional, organism-based
# Plasmodium falciparum [5] = test: Antiplasmodial activity against N-(2,6-difluorophenyl)-2-(6-(5-methyl-1,3,4-oxadiazol-2-yl)-1H-indol-1-yl)acetamide-resistant Plasmodium falciparum Dd2 harboring plasmodium falciparum ATP4 D425E mutant by SYBR green staining based analysis; assay type: functional, organism-based
# Plasmodium falciparum [6] = test: Antiplasmodial activity against Plasmodium falciparum 3D7 infected in human […] cells incubated for 72 hrs; assay type: functional, organism-based; details: 3D7, 72 h
# Plasmodium falciparum [7] = test: Antiplasmodial activity against W454-resistant population 2 Plasmodium falciparum 3D7 harboring Plasmodium falciparum ATP4 L928F mutant by LDH assay; assay type: functional, organism-based
# [8] = molecular target: T1, P-type sodium-transporting ATPase4 (Plasmodium falciparum (isolate 3D7), UniProt A0A143ZZK9); test: Inhibition of Plasmodium falciparum 3D7 ATP4 assessed as increase in Na+ concentration in parasite cytosol measured for 60 mins; assay type: subcellular
# T1 sequence (A0A143ZZK9 whole entry): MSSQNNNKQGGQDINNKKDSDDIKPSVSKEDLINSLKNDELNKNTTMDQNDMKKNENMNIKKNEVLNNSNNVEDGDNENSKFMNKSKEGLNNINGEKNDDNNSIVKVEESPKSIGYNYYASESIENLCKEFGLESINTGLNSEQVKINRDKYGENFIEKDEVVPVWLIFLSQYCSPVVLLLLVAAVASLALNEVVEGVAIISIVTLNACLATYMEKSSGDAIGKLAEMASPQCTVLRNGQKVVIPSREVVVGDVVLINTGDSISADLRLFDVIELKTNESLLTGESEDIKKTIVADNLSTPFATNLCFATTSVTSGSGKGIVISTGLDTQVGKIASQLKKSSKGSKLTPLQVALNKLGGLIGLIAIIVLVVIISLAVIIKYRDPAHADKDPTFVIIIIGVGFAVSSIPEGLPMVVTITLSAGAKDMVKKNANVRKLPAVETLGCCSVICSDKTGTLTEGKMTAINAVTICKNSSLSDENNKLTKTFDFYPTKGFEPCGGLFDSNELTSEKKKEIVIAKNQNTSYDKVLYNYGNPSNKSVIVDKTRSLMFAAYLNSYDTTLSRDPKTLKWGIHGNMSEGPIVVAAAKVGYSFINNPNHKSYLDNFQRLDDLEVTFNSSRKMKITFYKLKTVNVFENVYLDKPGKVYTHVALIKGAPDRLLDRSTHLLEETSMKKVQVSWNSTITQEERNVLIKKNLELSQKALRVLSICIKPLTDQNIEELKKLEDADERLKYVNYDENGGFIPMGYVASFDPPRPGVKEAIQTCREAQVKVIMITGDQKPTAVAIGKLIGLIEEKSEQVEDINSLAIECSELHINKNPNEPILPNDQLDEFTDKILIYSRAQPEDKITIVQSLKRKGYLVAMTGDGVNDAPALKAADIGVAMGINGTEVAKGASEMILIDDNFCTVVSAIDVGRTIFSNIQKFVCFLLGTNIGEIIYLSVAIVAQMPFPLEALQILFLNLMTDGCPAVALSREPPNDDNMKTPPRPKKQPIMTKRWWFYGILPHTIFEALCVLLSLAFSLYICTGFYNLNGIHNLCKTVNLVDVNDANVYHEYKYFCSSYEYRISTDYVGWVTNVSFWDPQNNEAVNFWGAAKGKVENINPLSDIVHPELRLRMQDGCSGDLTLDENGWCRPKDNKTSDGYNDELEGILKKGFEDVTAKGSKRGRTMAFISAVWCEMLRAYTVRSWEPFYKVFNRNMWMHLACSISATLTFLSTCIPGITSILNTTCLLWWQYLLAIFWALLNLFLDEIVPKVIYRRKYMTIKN
# [9] = Metabolic stability in mouse liver microsome assessed as intrinsic clearance; assay type: ADME; details: microsomes
# Plasmodium falciparum [10] = test: Antiplasmodial activity against W454-resistant population 3 Plasmodium falciparum 3D7 harboring Plasmodium falciparum ATP4 L928F mutant by LDH assay; assay type: functional, organism-based
# [11] = Aqueous solubility in PBS buffer at pH 7.4; assay type: physicochemical
# [12] = Lipophilicity, logD of compound at pH 7.4 by shake-flask method; assay type: physicochemical; details: buffer
# [13] = Metabolic stability in human liver microsome assessed as intrinsic clearance; assay type: ADME; details: microsomes
# Plasmodium falciparum [14] = test: Antiplasmodial activity against multidrug-resistant Plasmodium falciparum Dd2 harboring plasmodium falciparum ATP4 I398F/P990R/D1247Y mutant by SYBR green staining based analysis; assay type: functional, organism-based
# HepG2 [15] = test: as §1; assay type: toxicity, cell-based; details: hepg2, 48 h
# Plasmodium falciparum [16] = test: Antimalarial activity against trophozoite stage Plasmodium falciparum 3D7 at 10 times EC50 incubated for 48 hrs by SYBR Green dye based analysis; assay type: functional, organism-based
# [17] = molecular target: T2, P-type sodium-transporting ATPase4 (Plasmodium falciparum (isolate 3D7)) (UniProt A0A143ZZK9); test: Inhibition of Plasmodium falciparum 3D7 ATP4 assessed as increase in Na+ concentration in parasite cytosol upto 1000 nM measured for 60 mins; assay type: subcellular
# T2 sequence (whole entry): T1 sequence (A0A143ZZK9 whole entry)
# Plasmodium falciparum [18] = test: Antiplasmodial activity against multidrug-resistant Plasmodium falciparum Dd2 harboring plasmodium falciparum ATP4 G358S mutant by SYBR green staining based analysis; assay type: functional, organism-based
# HepG2 [19] = test: Cytotoxicity against human HepG2 cells; assay type: functional
# Plasmodium falciparum [20] = test: Antiplasmodial activity against Plasmodium falciparum 3D7 infected in human […] cells; assay type: functional, organism-based
# [21] = Metabolic stability in rat hepatocyte […] assessed as intrinsic clearance measured per 10^6 cells; assay type: ADME, cell-based; details: hepatocytes
# Plasmodium falciparum [22] = test: Antiplasmodial activity against N-(2,6-difluorophenyl)-2-(6-(5-methyl-1,3,4-oxadiazol-2-yl)-1H-indol-1-yl)acetamide-resistant Plasmodium falciparum Dd2 harboring plasmodium falciparum ATP4 F156L mutant by SYBR green staining based analysis; assay type: functional, organism-based
# Plasmodium falciparum [23] = test: Antimalarial activity against Plasmodium falciparum NF54 infected assessed as inhibition of male gamete formation incubated for 48 hrs by automated bright field microscopic analysis; assay type: functional, organism-based; details: NF54, 48 h
# Plasmodium falciparum [24] = test: Antiplasmodial activity against W454-resistant population 1 Plasmodium falciparum 3D7 harboring Plasmodium falciparum ATP4 L928F mutant by LDH assay; assay type: functional, organism-based
# Plasmodium falciparum [25] = test: Antiplasmodial activity against Plasmodium falciparum 3D7 infected in RBC assessed as reduction in parasite growth measured for 8 hrs by Giemsa-staining based microscopic analysis; assay type: functional, organism-based; procedure, shortened: as §2
# Plasmodium falciparum [26] = test: Antimalarial activity against Plasmodium falciparum NF54 infected assessed as inhibition of female gamete formation incubated for 48 hrs by automated bright field microscopic analysis; assay type: functional, organism-based; details: NF54, 48 h
# Plasmodium falciparum [27] = test: Antiplasmodial activity against multi-drug resistant Plasmodium falciparum Dd2; assay type: functional, organism-based
# Plasmodium falciparum [28] = test: Antiplasmodial activity against Plasmodium falciparum 3D7 infected in RBC assessed as reduction in deoxythymidine diphosphate level at 5 nM incubated for 5 hrs by LC-MS analysis; assay type: functional, organism-based
# Plasmodium falciparum [29] = test: Antiplasmodial activity against Plasmodium falciparum 3D7 infected in RBC assessed as reduction in deoxythymidine triphosphate level at 5 nM incubated for 5 hrs by LC-MS analysis; assay type: functional, organism-based
# Plasmodium falciparum [30] = test: Antiplasmodial activity against wild type Plasmodium falciparum 3D7 incubated for 48 hrs; assay type: functional, organism-based; details: 3D7, 48 h
# Plasmodium falciparum [31] = test: Antiplasmodial activity against multidrug resistant Plasmodium falciparum W2mef incubated for 48 hrs by SYBR staining based fluorometer assay; assay type: functional, organism-based
# Plasmodium falciparum [32] = test: Antiplasmodial activity against Plasmodium falciparum 3D7 infected in RBC assessed as reduction in deoxycytidine monophosphate level at 5 nM incubated for 5 hrs by LC-MS analysis; assay type: functional, organism-based
# Plasmodium falciparum [33] = test: Antiplasmodial activity against Plasmodium falciparum 3D7 infected in RBC assessed as reduction in pyrimidine-deoxyribonucleotides level at 5 nM incubated for 5 hrs by LC-MS analysis; assay type: functional, organism-based
# Plasmodium falciparum [34] = test: Antiplasmodial activity against multidrug resistant Plasmodium falciparum 7G8 incubated for 48 hrs by SYBR staining based fluorometer assay; assay type: functional, organism-based; details: 7G8, 48 h
# Plasmodium knowlesi = test: Antiplasmodial activity against wild type Plasmodium knowlesi YH1 incubated for 30 hrs by SYBR staining based flow cytometry assay; assay type: functional, organism-based; details: YH1, 30 h
# Plasmodium falciparum [35] = test: Antiplasmodial activity against multidrug resistant Plasmodium falciparum Cam3.1 incubated for 48 hrs by SYBR staining based fluorometer assay; assay type: functional, organism-based; details: Cam3.1, 48 h
# Plasmodium falciparum [36] = test: Antiplasmodial activity against Plasmodium falciparum 3D7 infected in RBC assessed as reduction in nucleotide level at 5 nM incubated for 5 hrs by LC-MS analysis; assay type: functional, organism-based
smiles,measurement,setting,value
Cc1nc(-c2ccc3ccn(CC(=O)Nc4ccccc4Cl)c3c2)no1,CC50 at 48 h,[1],> 40000 nM
same,EC50,Plasmodium falciparum [2],955 nM
Cc1nnc(-c2ccc3ccn(CC(=O)Nc4ccccc4Cl)c3c2)o1,Activity,Plasmodium falciparum [3],3.5%
same,EC50,Plasmodium falciparum [4],901 nM
same,EC50,Plasmodium falciparum [5],786 nM
same,EC50,Plasmodium falciparum [6],569 nM
same,EC50,Plasmodium falciparum [7],> 10000 nM
same,IC50,[8],~400 nM
same,intrinsic clearance (CLint),[9],410 µL/min/mg
same,EC50,Plasmodium falciparum [10],> 10000 nM
same,solubility kinetic,[11],10.9 µM
same,logD,[12],3.1
same,intrinsic clearance (CLint),[13],> 462 µL/min/mg
same,EC50,Plasmodium falciparum [14],2540 nM
same,CC50,HepG2 [15],> 40000 nM
same,Activity,Plasmodium falciparum [16],Active
same,inhibition,[17],Active
same,EC50,Plasmodium falciparum [18],1280 nM
same,CC50,HepG2 [19],> 40000 nM
same,EC50,Plasmodium falciparum [2],667 nM
same,EC50,Plasmodium falciparum [20],667 nM
same,intrinsic clearance (CLint),[21],> 92 uL/min/10^6 cells
same,EC50,Plasmodium falciparum [22],1160 nM
same,EC50,Plasmodium falciparum [23],3600 nM
same,EC50,Plasmodium falciparum [24],> 10000 nM
same,Activity,Plasmodium falciparum [25],Active
same,EC50,Plasmodium falciparum [26],5000 nM
COc1cc(NC(=O)Cn2ccc3ccc(-c4nnc(C)o4)cc32)cc(OC)c1OC,EC50,Plasmodium falciparum [27],99 nM
same,intrinsic clearance (CLint),[9],69 µL/min/mg
same,solubility kinetic,[11],5.1 µM
same,logD,[12],2.7
same,Activity,Plasmodium falciparum [28],inactive
same,intrinsic clearance (CLint),[13],42 µL/min/mg
same,Activity,Plasmodium falciparum [29],inactive
same,CC50,HepG2 [15],> 40000 nM
same,EC50,Plasmodium falciparum [30],73 nM
same,EC50,Plasmodium falciparum [31],77 nM
same,EC50,Plasmodium falciparum [2],200 nM
same,intrinsic clearance (CLint),[21],8.9 uL/min/10^6 cells
same,EC50,Plasmodium falciparum [23],1500 nM
same,Activity,Plasmodium falciparum [32],inactive
same,Activity,Plasmodium falciparum [33],inactive
same,EC50,Plasmodium falciparum [34],165 nM
same,EC50,Plasmodium knowlesi,195 nM
same,EC50,Plasmodium falciparum [35],124 nM
same,Activity,Plasmodium falciparum [36],inactive
same,EC50,Plasmodium falciparum [26],3400 nM
